These results are taken from the M2OR odorant receptor database.

Common to all, as to conditions: stereoisomer not certain
In test [1] the target is T1, UniProt Q8VG27.
T1 sequence (whole entry): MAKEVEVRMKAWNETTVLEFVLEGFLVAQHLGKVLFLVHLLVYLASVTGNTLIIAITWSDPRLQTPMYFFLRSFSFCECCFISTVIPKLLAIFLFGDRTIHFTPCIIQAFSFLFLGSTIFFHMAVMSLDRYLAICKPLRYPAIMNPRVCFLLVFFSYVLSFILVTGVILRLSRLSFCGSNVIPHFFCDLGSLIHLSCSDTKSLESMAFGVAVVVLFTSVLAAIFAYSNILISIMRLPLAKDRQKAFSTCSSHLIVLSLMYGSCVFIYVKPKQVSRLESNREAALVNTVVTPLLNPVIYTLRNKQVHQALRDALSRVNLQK
An outline of the steps:
(§1)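 Assay methods differ from source to source, frequently being transient luciferase assays in mammalian cell lines. For each receptor–molecule pair, the label responsive (active) applies when the original authors judged the measured signal statistically different from baseline, and non-responsive (inactive) applies otherwise.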

Test [2] has as its target T2, UniProt Q8VG49.
T2 sequence (whole entry): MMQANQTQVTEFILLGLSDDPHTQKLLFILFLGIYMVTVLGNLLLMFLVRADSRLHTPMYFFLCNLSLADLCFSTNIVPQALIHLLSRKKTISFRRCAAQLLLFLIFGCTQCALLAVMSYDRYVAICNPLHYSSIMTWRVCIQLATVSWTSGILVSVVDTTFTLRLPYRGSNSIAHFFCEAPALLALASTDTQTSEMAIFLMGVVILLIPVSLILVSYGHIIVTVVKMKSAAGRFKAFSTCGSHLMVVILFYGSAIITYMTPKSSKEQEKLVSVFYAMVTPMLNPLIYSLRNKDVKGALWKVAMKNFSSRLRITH
In outline:
as §1

The target of test [3] is T3, UniProt Q8VG53.
T3 sequence (whole entry): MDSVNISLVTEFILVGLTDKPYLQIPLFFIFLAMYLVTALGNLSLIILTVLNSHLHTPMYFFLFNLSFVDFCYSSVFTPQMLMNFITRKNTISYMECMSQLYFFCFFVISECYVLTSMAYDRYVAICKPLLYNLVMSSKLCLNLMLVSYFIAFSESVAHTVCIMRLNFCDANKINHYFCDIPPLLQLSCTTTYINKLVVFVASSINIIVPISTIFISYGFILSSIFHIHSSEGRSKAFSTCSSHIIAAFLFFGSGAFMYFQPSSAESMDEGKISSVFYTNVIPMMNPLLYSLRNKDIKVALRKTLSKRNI
An outline of the steps:
as §1

Test [4] concerns the target T4, UniProt Q8VG64.
T4 sequence (whole entry): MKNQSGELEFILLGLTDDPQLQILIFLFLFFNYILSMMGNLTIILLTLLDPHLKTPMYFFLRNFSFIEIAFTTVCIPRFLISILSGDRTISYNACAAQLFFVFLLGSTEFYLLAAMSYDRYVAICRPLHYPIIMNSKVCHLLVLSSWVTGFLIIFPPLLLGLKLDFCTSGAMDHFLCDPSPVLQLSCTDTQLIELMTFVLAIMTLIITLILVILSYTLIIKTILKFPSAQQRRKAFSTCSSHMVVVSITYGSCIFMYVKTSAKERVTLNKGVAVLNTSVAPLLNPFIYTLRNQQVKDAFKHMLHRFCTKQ
In outline:
as §1

In test [5] the target is T5, UniProt Q8VG77.
T5 sequence (whole entry): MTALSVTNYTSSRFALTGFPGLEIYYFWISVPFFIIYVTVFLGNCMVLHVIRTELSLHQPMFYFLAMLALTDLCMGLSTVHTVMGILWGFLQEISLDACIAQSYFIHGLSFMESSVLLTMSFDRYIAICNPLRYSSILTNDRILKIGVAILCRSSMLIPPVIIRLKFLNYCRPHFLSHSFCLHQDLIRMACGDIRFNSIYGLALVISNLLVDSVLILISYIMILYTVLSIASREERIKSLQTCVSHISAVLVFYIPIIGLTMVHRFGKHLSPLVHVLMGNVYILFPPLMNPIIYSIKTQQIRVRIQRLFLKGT
An outline of the steps:
as §1

Test [6] concerns the target T6, UniProt Q8VG96.
T6 sequence (whole entry): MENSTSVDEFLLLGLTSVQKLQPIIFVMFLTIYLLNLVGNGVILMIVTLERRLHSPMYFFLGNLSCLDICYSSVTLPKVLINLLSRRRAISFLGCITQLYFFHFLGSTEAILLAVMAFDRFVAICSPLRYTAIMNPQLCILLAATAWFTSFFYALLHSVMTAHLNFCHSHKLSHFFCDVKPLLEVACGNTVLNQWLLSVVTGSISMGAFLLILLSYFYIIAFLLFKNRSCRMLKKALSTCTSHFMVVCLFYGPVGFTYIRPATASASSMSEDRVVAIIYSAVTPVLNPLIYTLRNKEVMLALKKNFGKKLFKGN
An outline of the steps:
as §1

Test [7] deals with T7, UniProt Q8VGB9.
T7 sequence (whole entry): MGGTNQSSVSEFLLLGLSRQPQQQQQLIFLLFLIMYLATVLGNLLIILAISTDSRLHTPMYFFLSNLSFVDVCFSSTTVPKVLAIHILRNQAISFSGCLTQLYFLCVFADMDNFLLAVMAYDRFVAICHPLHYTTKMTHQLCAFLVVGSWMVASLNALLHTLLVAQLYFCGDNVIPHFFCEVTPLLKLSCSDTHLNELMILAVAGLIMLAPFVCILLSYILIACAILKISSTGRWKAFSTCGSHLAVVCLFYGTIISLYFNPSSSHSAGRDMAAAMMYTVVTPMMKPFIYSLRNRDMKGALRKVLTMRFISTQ
An outline of the steps:
as §1

Test [8] deals with T8, UniProt Q8VGC6.
T8 sequence (whole entry): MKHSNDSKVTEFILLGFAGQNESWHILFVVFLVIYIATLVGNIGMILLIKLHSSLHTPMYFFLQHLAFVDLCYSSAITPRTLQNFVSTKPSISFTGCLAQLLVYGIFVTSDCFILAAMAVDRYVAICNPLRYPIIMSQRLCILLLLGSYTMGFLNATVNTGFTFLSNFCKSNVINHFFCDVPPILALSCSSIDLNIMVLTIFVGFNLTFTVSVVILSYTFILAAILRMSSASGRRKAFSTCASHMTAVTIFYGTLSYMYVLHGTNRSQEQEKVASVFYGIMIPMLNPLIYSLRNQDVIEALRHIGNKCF
An outline of the steps:
as §1

Test [9] deals with T9, UniProt Q8VGD7.
T9 sequence (whole entry): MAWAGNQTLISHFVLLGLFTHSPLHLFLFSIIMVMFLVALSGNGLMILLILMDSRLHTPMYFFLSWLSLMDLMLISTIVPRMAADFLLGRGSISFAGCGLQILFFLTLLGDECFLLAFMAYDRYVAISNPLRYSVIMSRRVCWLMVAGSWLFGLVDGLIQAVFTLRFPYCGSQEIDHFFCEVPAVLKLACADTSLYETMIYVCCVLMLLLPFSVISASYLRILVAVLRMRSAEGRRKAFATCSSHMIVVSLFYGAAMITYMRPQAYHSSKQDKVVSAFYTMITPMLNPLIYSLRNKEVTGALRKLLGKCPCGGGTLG
In outline: as §1

In test [10] the target is T10, UniProt Q8VGH1.
T10 sequence (whole entry): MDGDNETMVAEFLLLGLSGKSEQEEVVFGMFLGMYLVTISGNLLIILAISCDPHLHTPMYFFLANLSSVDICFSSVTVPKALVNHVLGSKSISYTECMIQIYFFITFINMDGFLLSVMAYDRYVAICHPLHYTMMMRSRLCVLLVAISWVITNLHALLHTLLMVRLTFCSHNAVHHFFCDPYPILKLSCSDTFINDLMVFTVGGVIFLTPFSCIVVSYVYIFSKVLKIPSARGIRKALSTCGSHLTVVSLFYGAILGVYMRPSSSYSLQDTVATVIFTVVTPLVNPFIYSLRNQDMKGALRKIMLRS
An outline of the steps:
as §1

Test [11] has as its target T11, UniProt Q8VGJ1.
T11 sequence (whole entry): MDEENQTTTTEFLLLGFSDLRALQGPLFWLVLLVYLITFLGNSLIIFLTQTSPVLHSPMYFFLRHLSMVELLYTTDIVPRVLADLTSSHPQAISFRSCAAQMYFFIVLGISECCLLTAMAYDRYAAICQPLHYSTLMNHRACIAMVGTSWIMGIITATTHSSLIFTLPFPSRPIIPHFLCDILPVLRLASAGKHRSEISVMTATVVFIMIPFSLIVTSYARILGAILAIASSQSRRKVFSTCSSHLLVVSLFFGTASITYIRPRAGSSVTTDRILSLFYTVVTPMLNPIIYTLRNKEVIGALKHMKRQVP
An outline of the steps:
as §1

Test [12] deals with T12, UniProt Q8VGJ3.
T12 sequence (whole entry): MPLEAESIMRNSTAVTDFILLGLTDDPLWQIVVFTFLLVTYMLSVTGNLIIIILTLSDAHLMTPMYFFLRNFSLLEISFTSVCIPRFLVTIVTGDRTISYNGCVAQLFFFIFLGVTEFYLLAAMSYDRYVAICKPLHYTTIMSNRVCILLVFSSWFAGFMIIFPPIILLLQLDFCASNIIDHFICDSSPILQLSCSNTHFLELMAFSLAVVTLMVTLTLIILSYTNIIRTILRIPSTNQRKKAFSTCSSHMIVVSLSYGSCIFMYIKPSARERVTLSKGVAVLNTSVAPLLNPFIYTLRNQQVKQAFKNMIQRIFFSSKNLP
In outline:
as §1

In test [13] the target is T13, UniProt Q8VGJ5.
T13 sequence (whole entry): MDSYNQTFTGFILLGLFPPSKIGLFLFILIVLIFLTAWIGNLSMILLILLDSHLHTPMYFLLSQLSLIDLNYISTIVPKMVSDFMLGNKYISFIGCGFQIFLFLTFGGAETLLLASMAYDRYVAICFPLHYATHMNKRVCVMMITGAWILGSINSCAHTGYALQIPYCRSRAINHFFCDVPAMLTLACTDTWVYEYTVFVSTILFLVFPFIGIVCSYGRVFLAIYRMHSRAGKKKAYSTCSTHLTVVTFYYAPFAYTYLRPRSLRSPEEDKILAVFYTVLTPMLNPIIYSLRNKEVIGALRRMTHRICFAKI
In outline: as §1

For test [14], the target named is T14, UniProt Q8VGL0.
T14 sequence (whole entry): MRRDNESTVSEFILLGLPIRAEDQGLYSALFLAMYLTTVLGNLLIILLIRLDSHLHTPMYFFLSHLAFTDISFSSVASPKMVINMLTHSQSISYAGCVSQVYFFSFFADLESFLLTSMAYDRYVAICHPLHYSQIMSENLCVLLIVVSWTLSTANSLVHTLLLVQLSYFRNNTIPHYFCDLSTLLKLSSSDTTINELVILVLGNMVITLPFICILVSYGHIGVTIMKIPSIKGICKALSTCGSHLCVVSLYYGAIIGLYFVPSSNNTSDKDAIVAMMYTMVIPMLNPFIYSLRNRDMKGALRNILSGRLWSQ
An outline of the steps:
as §1

For test [15], the target named is T15, UniProt Q8VGL7.
T15 sequence (whole entry): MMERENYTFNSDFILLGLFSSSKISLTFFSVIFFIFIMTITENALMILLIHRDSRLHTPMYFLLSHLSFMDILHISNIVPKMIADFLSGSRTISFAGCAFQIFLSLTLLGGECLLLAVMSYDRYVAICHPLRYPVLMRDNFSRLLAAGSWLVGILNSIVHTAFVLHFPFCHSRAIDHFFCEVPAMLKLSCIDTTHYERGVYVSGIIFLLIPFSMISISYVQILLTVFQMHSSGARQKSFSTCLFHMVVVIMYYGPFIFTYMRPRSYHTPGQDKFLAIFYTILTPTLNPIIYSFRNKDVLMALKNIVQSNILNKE
An outline of the steps:
as §1

As to `CCCCCCC(C)=O`, the “odorant receptor agonist call” value in [1], in test [2], in test [3], in test [4], in [5] and in [6] was “inactive” in each case. Besides, the “odorant receptor agonist call” value in test [7], in [9], in test [10], in test [11], in [12] and in test [14] was “inactive” each time. Besides, the “odorant receptor agonist call” value in [15] is “inactive”. Besides, the “odorant receptor agonist call” value in test [8] and in test [13] was “active” in each case.
Turning to `C=CCOC(=O)CCCCCC`, the “odorant receptor agonist call” value in test [1], in [2], in test [3], in [4], in test [5] and in test [6] was “inactive” each time. Moreover, the “odorant receptor agonist call” value in test [7], in test [8], in test [9], in test [10], in test [11] and in test [12] was “inactive” throughout. Further, the “odorant receptor agonist call” value in [13], in test [14] and in test [15] was “inactive” each time.
As to `CCCCCC1=C(C)CCC1=O`, the “odorant receptor agonist call” value in test [1], in test [2], in test [3], in [4], in [5] and in test [6] was “inactive” each time. Besides, the “odorant receptor agonist call” value in [7], in test [8], in test [9], in [10], in [11] and in test [12] was “inactive” throughout. For the same molecule, the “odorant receptor agonist call” value in [14] is “inactive”. Besides, the “odorant receptor agonist call” value in [13] and in test [15] was “active” throughout.
For the molecule `CCCCOC=O`, the “odorant receptor agonist call” value in [1], in test [2], in [3], in [4], in test [5] and in test [6] was “inactive” throughout. The “odorant receptor agonist call” value in test [7], in test [8], in test [9], in test [10], in test [11] and in [12] was “inactive” each time. Moreover, the “odorant receptor agonist call” value in test [13], in test [14] and in [15] was “inactive” in each case.
